A selection: hits, their analogues and other compounds. The true share with any hit is near 1.9%.
IDE inh: inhibits human insulin-degrading enzyme in HEK cells; actives 0.41% (n = 320,000); P14735; FAbetaB cleavage, fluorescence polarization; inhibition, % at 5.59 µM;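 active = percent inhibition above the average of all tested compounds plus 3 SD, set per screening campaign, cut at about 16% in these data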;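 note: IDE supplied by intact live HEK cells; FP after avidin binding of uncleaved biotin substrate so inhibition keeps polarization high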
Target sequence (P14735 whole entry, looked up): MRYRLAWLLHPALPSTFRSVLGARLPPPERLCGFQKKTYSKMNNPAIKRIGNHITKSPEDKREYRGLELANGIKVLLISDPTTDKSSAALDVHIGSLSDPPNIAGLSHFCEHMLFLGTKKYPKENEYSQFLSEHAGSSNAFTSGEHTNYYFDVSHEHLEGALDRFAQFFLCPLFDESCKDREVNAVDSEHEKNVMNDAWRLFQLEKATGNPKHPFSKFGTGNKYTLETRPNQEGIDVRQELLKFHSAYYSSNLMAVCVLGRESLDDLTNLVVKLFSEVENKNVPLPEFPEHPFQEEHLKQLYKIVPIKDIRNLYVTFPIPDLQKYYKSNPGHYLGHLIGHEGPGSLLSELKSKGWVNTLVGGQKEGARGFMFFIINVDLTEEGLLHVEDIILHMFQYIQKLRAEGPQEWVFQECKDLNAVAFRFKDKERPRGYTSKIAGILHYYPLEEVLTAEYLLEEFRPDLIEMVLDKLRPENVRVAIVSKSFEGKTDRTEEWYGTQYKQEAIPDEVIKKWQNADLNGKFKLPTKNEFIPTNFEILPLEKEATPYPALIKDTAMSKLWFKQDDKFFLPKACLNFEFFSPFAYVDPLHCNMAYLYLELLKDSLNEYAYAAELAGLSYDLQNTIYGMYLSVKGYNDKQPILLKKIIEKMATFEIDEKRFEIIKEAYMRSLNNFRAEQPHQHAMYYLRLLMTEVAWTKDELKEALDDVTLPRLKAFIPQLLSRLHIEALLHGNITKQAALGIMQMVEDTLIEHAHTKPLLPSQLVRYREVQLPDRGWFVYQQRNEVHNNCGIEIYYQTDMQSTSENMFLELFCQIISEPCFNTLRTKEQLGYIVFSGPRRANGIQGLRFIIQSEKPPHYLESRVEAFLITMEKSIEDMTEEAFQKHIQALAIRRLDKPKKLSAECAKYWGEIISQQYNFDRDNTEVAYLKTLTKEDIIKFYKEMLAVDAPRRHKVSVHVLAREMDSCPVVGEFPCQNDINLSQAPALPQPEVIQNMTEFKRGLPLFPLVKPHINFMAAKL
UBC13 inh: blocks human UBC13 polyubiquitin chain formation. P61088. TR-FRET. AID 485273. inhibition, % at 20 µM. actives 0.47% (n = 330,000); in the data active = inhibition above about 45%, passing the limit was not always enough; inconclusive = no clear call, values can overlap the other calls
IDE cell activ: IDE (human) activation, cell-based; actives 0.073% (n = 340,000); P14735; HEK cells, FAbeta-B cleavage, fluorescence polarization; 0% vehicle, 100% cell-free pure enzyme wells; activation, % at 5.96 µM;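 active = activation above the mean of all tested compounds plus 3 SD, set per screening campaign, cut at about 17% in these data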
procasp7 counter: activates human procaspase-7, counter-screen for procaspase-3 activators; actives 0.093% (n = 330,000); recombinant procaspase-7, Ac-DEVD-pNA absorbance 405 nm; D23A/D198A/D206A triple mutant, cannot self-cleave; scale: DMSO 0, 5 µM enzyme 100; activation, % at 8.5 µM;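 active = percent activation above the screen-wide mean plus 3 SD, cut at about 25% in these data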
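signal = Epi-absorbance of released pNA at 405 nm, two timepoints | assay system = Uncleavable procaspase-7 mutant enzyme | reagent = Ac-DEVD-pNA substrate, 400 µM as added | times = 1 h enzyme–compound preincubation and 2 h substrate reaction, both 25 °C | benchmarks = low DMSO alone, high DMSO plus 5 µM PC-7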
procasp3 activ: activates human procaspase-3; P42574; recombinant procaspase-3 D3A, Ac-DEVD-pNA absorbance 405 nm; activation, % at 8.5 µM; actives 0.11% (n = 330,000); AID 463141;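 active = activation above the mean of all tested compounds plus 3 SD, cut at about 21% in these data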
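Test system: Procaspase-3 D3A mutant; medium: Zinc-free HEPES/NaCl buffer with 0.01% Triton X-100 at pH 7.4; reagent: DEVD-pNA substrate; doses: one concentration, 8.5 µM nominal, 0.8% DMSO; times: 1 h preincubation plus 2 h reaction at 25 °C; signal: Epi-absorbance at 405 nm of released p-nitroaniline, 0 and 120 min; replicates: singlicate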
PHOSPHO1 inh: PHOSPHO1 (human) inhibition | Q8TCT1 | recombinant PHOSPHO1, absorbance phosphatase assay | inhibition, % at 13.3 µM | actives 1.1% (n = 290,000) | AID 1565; in the data active = inhibition above about 60%
Of the large screens only hits and unclear results are named; the others gave an inactive call.

Cc1cc(C(=O)CSc2nncs2)c(C)n1-c1c(C)n(C)n(-c2ccccc2)c1=O	none
O=C(O)c1ccc(Cl)c2c1C1C=CCC1C(c1ccccn1)N2 (stereo unspecified)	PHOSPHO1 inh 83 (no result: IDE cell activ)
CC1=C(C(=O)Nc2cccnc2)C(c2cccnc2)n2nc(-c3cccs3)nc2N1 (stereo unspecified)	PHOSPHO1 inh 62.3
CC(=O)C1CCC2C3CCC4=CC(=O)CCC4(C)C3(F)C(O)CC12C (stereo unspecified)	none (no result: IDE inh, UBC13 inh, procasp7 counter, procasp3 activ, PHOSPHO1 inh)
Cc1ccc(C(=O)c2c(C)oc3c2C(=O)C(=O)c2ccccc2-3)cc1	none
Cc1cc(Cl)c2oc(C(=O)N(C)Cc3nccn3C)c(C)c2c1	none (no result: IDE inh, procasp7 counter, procasp3 activ)
O=c1/c(=C/c2ccco2)sc2nc(-c3ccccc3Br)nn12	PHOSPHO1 inh 98
COc1cc(/C=N/NC(=O)COc2ccc(C)cc2)ccc1OC(=O)c1cccs1	none
COC(=O)c1ccccc1NC(=O)Cn1c(=O)n(CCC(=O)NC2CCN(Cc3ccccc3)CC2)c(=O)c2ccccc21	none
COc1cc(OC)c(C2CC(=O)N3CN(c4ccccc4C)CSC3=C2C#N)cc1OC (stereo unspecified)	none (no result: IDE cell activ)
COc1ccc(-n2c(C)cc(C(=O)CSc3nn4c(=O)c(C(C)(C)C)nnc4s3)c2C)cc1	PHOSPHO1 inh 94
COc1ccc(Cl)cc1N(CC(=O)Nc1ccc2c(c1)OCO2)S(C)(=O)=O	PHOSPHO1 inh 69
Cc1nc2ccccc2n1CCc1nc2c3ccccc3nc(=S)n2[nH]1	PHOSPHO1 inh 86
Cn1cccc1C(=O)OCc1ccc(C(C)(C)C)cc1	none
O=C(c1cc(COc2ccc3ncccc3c2)on1)N1CCC(O)CC1	PHOSPHO1 inh 62
Cc1nn(-c2ccccc2)c(Cl)c1/C=C1\SC(=S)NC1=O	PHOSPHO1 inh 64.0
CCOC(=O)CSC1=C(C#N)C(=O)NC(c2ccc(OC)c(OC)c2)S1 (stereo unspecified)	PHOSPHO1 inh 98
O=C(NCc1ccco1)c1cccn2c(=O)c3cc4ccccc4cc3nc12	PHOSPHO1 inh 100 (no result: IDE inh, UBC13 inh, IDE cell activ, procasp7 counter, procasp3 activ)
COc1cc(C(CCN2CCCC2)c2c(OC)cc(OC)c3ccc(=O)oc23)cc(OC)c1OC (stereo unspecified)	none
CCCCCc1cc(=O)oc2c(C(CCN3CCCC(C)C3)c3ccc(N(C)C)cc3)c(OC)cc(OC)c12 (stereo unspecified)	none
CC(=O)Nc1ccc(NC(=O)CSc2ncnc3sc(C)c(C)c23)cc1	none
S=C(NN=C1CCCCCC1)Nc1ccc(Cl)cc1	PHOSPHO1 inh 85
Cc1ccc(S(=O)(=O)N(C)C)cc1NC(=O)COC(=O)C1CC1	none (no result: PHOSPHO1 inh)
COc1ccccc1S(=O)(=O)Nc1cccc(S(=O)(=O)N2CCCC2)c1	none (no result: PHOSPHO1 inh)
CC(=O)c1c(C)[nH]c(C(=O)CSc2nnc(CN3CCCCCC3=O)n2-c2ccccn2)c1C	PHOSPHO1 inh 67
Cn1cccc1Cc1nnc(SCC(=O)N2CCN(c3ccccc3)CC2)n1-c1ccc(F)cc1	PHOSPHO1 inh 70
CC(=O)Nc1ccc(S(=O)(=O)NC2=C(N3CCN(Cc4ccccc4)CC3)C(=O)c3ccccc3C2=O)cc1	PHOSPHO1 inh 64 (no result: UBC13 inh)
Clc1ccc(N=c2ssnc2Cl)cc1	PHOSPHO1 inh 89
C=CCC(C(=O)Oc1c(C(C)(C)C)cc(C)cc1C(C)(C)C)c1ccccc1 (stereo unspecified)	none (no result: PHOSPHO1 inh)
CN(C)c1ccc(CNC(=O)CCS(=O)(=O)c2ccc3c(c2)oc(=O)n3C)cc1	none
COc1ccc2nc3n(c(=O)c2c1)-c1cc(Cl)ccc1C(=O)NC3Cc1ccccc1 (stereo unspecified)	none (no result: IDE cell activ, PHOSPHO1 inh)
COc1ccccc1-n1c(CNC(=O)COc2ccccc2)n[nH]c1=S	PHOSPHO1 inh 82
Cc1ccccc1-c1nc2c3ccccc3nc(=S)n2[nH]1	none (no result: UBC13 inh)
CCN(CC)C(=O)CSc1nnc(-c2ccccc2)n1-c1ccccc1	PHOSPHO1 inh 82
COc1ccc(OC)c(Nc2nc(-c3sc(N)nc3C)cs2)c1	none
CCOc1cc(CNc2ccccc2SC)ccc1O	none (no result: IDE cell activ)
CCCCn1c(-c2csc3c2CCCC3)n[nH]c1=S	PHOSPHO1 inh 100 (no result: IDE cell activ)
COc1cc(OC)cc(-c2nnc(NC(=O)c3ccc4c(c3)OCCO4)o2)c1	PHOSPHO1 inh 63
COc1ccc(CCN(C)C(=O)c2cc(=O)c3ccccc3o2)cc1OC	none
Cc1cc(OCC(=O)Nc2cccnc2)c2c(C)cc(=O)oc2c1	none
CC(C)C[C@H](NC(=O)C1CCN(C(=O)[C@H](Cc2ccccc2)NC(=O)OC(C)(C)C)CC1)C(=O)O	none (no result: PHOSPHO1 inh)
COc1ccc(/C=C/C(=O)NC(=S)NNC(=O)Cc2cccs2)cc1	PHOSPHO1 inh 96
O=C(c1ccc2c(=O)n(C3CCCC3)c(=S)[nH]c2c1)N1CCc2ccccc21	PHOSPHO1 inh 63
Cc1noc(C)c1NC(=O)N(C)C[C@H]1Oc2c(NC(=O)Nc3ccc4c(c3)OCO4)cccc2C(=O)N([C@H](C)CO)C[C@@H]1C	none (no result: PHOSPHO1 inh)
CCCCn1c(-c2csc3c2CCC(C)C3)n[nH]c1=S (stereo unspecified)	PHOSPHO1 inh 84
COc1ccc2nc(-c3ccco3)c(-c3ccco3)nc2c1	none
COCCn1c(=NC(=O)C2COc3ccccc3O2)sc2cc(S(N)(=O)=O)ccc21 (stereo unspecified)	none
CN1CCC(OC(=O)c2cc3cc(Cl)cc(Cl)c3oc2=O)CC1	PHOSPHO1 inh 61
COCCCn1c(=O)c2ccccc2n(CC(=O)NC2CCCCC2)c1=O	none
Cc1ccc(S(=O)(=O)N2CCN=C2SC(C)c2ccccc2)cc1 (stereo unspecified)	none
FC(F)Oc1ccc(-c2csc(NNC3=NCCCCC3)n2)cc1	PHOSPHO1 inh 61
CCCC(=O)Nc1nc(C)c(-c2csc(Nc3ccccc3OC)n2)s1	PHOSPHO1 inh 86
O=c1[nH]c(CN2CCc3ccccc32)nc2scc(-c3cccs3)c12	PHOSPHO1 inh 64
CCN(CC)Cc1c(C(=O)N/N=C/c2cccc(OCc3cccc(Cl)c3)c2)nnn1-c1nonc1N	none
COc1ccc(-c2n[nH]c(=S)n2C2CCCCC2)cc1	PHOSPHO1 inh 100
CCC(CC)C(=O)Nc1nnc(CCc2ccccc2)s1	none (no result: PHOSPHO1 inh)
CC(O)CCC(=O)NNC1=CC(=O)CC(C)(C)C1 (stereo unspecified)	PHOSPHO1 inh 64 (no result: IDE cell activ)
O=C(Nc1nnc(SCC(=O)N2CCOCC2)s1)c1ccccc1Cl	PHOSPHO1 inh 66
CCCC(=O)OCC1CN(Cc2ccco2)S(=O)(=O)c2c(F)cccc2O1 (stereo unspecified)	none (no result: IDE inh, UBC13 inh, procasp7 counter, procasp3 activ, PHOSPHO1 inh)
COc1ccccc1C(=O)C1Nc2ccccc2-c2nnc(SC)nc2O1 (stereo unspecified)	none
Cc1ccc(Cn2c(SCC(=O)NCC3CCCO3)nc3ccsc3c2=O)cc1 (stereo unspecified)	none
CCOc1cccc(C(=O)Nc2ccc(N(CC)CC)cc2)c1	PHOSPHO1 inh 70

Screens: PubChem BioAssay, several laboratories
